Measured values: ChEMBL document CHEMBL5033992, “Discovery and Synthesis of a Pyrimidine-Based Aurora Kinase Inhibitor to Reduce Levels of MYC Oncoproteins” (J Med Chem, 2021)
Blank lines part the entries; values can stand above or below the molecule they belong to. Active and inactive are the calls of the source. No cut-off for these calls is given here.

Legend:
[1] = Effect on cMYC protein expression level in human NCI-H82 cells assessed as fold change at 1 uM incubated for 24 hrs by Western blot analysis relative to control; format: functional
Method in brief: (§1)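 Cells treated with compound at various concentrations for 24 h, then washed in PBS, lysed in Laemmli buffer and boiled 10 min. Lysates run on SDS-PAGE, transferred to PVDF and probed with antibodies, then AP- or HRP-conjugated secondaries with chemiluminescent detection. Loading control β-actin. NCI-H82 grown in RPMI1640 and SK-N-BE(2) in MEM, each with 10% FBS. Relative levels quantified from triplicate experiments.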

[2] = Effect on MYCN protein expression level in human SKNBE2 cells assessed as fold change at 1 uM incubated for 24 hrs by Western blot analysis relative to control; format: functional, SK-N-BE(2); method in brief: as §1
[3] = Half life in ICR mouse at 10 mg/kg, po measured up to 24 hrs by LC-MS/MS analysis; format: ADME, organism-based; settings: in vivo
[4] = Cmax in ICR mouse at 10 mg/kg, po measured up to 24 hrs by LC-MS/MS analysis; format: ADME, organism-based; design: route oral, dose 10 mg/kg, time <=24; settings: in vivo
[5] = Tmax in ICR mouse at 10 mg/kg, po measured up to 24 hrs by LC-MS/MS analysis; format: ADME, organism-based; settings: in vivo
[6] = AUC (0 to inf) in ICR mouse at 10 mg/kg, po measured up to 24 hrs by LC-MS/MS analysis; format: ADME, organism-based; design: route oral, dose 10 mg/kg, time <=24; settings: in vivo
[7] = biological target: T1, Aurora kinase A (Homo sapiens) (UniProt O14965); test: Inhibition of recombinant GST-tagged N-terminal truncated human Aurora A (123 to 401 residues) expressed in Sf9 insect cell using tetra-LRRASLG peptide as substrate at 100 nM incubated for 120 mins by Kinase-Glo plus luminescent kinase assay relative to control
T1 sequence (whole entry): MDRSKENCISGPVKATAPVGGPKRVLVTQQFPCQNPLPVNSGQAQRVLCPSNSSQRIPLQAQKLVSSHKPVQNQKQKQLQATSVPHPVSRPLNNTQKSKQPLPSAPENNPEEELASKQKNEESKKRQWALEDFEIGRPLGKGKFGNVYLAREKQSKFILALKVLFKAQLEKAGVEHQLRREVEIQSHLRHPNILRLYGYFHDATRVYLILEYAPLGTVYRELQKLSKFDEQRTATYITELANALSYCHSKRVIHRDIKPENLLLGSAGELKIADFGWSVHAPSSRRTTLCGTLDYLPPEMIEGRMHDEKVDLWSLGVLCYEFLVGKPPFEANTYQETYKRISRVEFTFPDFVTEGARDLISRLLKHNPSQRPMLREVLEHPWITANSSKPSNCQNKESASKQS

[8] = Half life in ICR mouse at 2 mg/kg, iv measured up to 24 hrs by LC-MS/MS analysis; format: ADME, organism-based; settings: in vivo
[9] = Clearance in ICR mouse at 2 mg/kg, iv measured up to 24 hrs by LC-MS/MS analysis; format: ADME, organism-based; settings: in vivo
[10] = Volume of distribution at steady state in ICR mouse at 2 mg/kg, iv measured up to 24 hrs by LC-MS/MS analysis; format: ADME, organism-based; settings: in vivo, read-out: Vdss
[11] = AUC (0 to inf) in ICR mouse at 2 mg/kg, iv measured up to 24 hrs by LC-MS/MS analysis; format: ADME, organism-based; design: route intravenous, dose 2 mg/kg, time <=24; settings: in vivo; for AUC(0-inf): ICR
[12] = Oral bioavailability in ICR mouse at 10 mg/kg measured up to 24 hrs by LC-MS/MS analysis; format: ADME, organism-based; settings: in vivo
NCI-H446 [13] = test: Anti-tumor activity against human NCI-H446 cells xenografted in athymic nu/nu nude mouse assessed as reduction in tumor volume at 50 to 100 mg/kg, po administered at 5 on-2-off for 2 to 4 weeks; format: functional, organism-based; settings: dose 50-100 mg/kg, time 2-4 weeks
Method in brief: (§2)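 Male athymic nu/nu mice, 6 weeks old, inoculated subcutaneously with 1 × 10⁶ NCI-H446 cells in saline with 50% Matrigel. Dosing IV or oral, vehicle 5% dimethylacetamide/95% PEG400, on a 5-on-2-off schedule for 2–4 weeks once tumors reached ≥200 mm³. Caliper volume = length × width²/2; tumors and body weight measured at least twice weekly. ANOVA with Student–Newman–Keuls, P < 0.05.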

[14] = Toxicity in athymic nu/nu nude mouse xenografted with NCI-H446 cells assessed as reduction in body weight at 50 to 100 mg/kg, po administered at 5 on-2-off for 2 to 4 weeks relative to control; format: organism-based; design: scale not given: the % may be the effect or the level left; settings: in vivo, dose lower 50 mg/kg, time lower 2 weeks, dose upper 100 mg/kg, time upper 4 weeks; method in brief: as §2
[15] = biological target: Aurora kinase B (Homo sapiens) (UniProt Q96GD4); test: Inhibition of Aurora B phosphorylation in human NCI-H82 cells assessed as reduction in phosphorylation at Thr 232 residue at 50 to 1000 nM after 24 hrs by Western blot analysis; format: cell-based; settings: dose 50-1000 nM; method in brief: as §1
NCI-H82 [16] = test: Inhibition of Histone H3 phosphorylation in human NCI-H82 cells assessed as reduction in phosphorylation at Ser 10 residue at 50 to 1000 nM after 24 hrs by Western blot analysis; format: cell-based; settings: dose 50-1000 nM; method in brief: as §1
[17] = biological target: Aurora kinase B (Homo sapiens) (UniProt Q96GD4); test: Inhibition of Aurora B phosphorylation in human SKNBE2 cells assessed as reduction in phosphorylation at Thr 232 residue at 50 to 1000 nM after 24 hrs by Western blot analysis; format: cell-based; settings: dose 50-1000 nM; method in brief: as §1
SKNBE2 = test: Inhibition of Histone H3 phosphorylation in human SKNBE2cells assessed as reduction in phosphorylation at Ser 10 residue at 50 to 1000 nM after 24 hrs by Western blot analysis; settings: dose 50-1000 nM; method in brief: as §1
NCI-H82 [18] = test: Down regulation of Cyclin B1 expression in human NCI-H82 cells at 50 to 1000 nM after 24 hrs by Western blot analysis; format: functional, cell-based; settings: dose 50-1000 nM; method in brief: as §1
SK-N-BE(2) [19] = test: Down regulation of Cyclin B1 expression in human SKNBE2 cells at 50 to 1000 nM after 24 hrs by Western blot analysis; format: functional, cell-based; settings: dose 50-1000 nM; method in brief: as §1
NCI-H446 [20] = test: Induction of apoptosis in human NCI-H446 cells xenografted in athymic nu/nu nude mouse assessed as increase in cleaved PARP1 protein expression level at 100 mg/kg, po measured up to 24 hrs by Western blot analysis; settings: time hrs <=24
[21] = Inhibition of Histone H3 phosphorylation in human NCI-H446 cells xenografted in assessed as reduction in phosphorylation at Ser 10 residue at 100 mg/kg, po measured upto 8 hrs by western blot analysis relative to control
NCI-H82 [22] = test: Growth inhibition of human NCI-H82 cells assessed as reduction in cell viability after 72 hrs by PrestoBlue Cell Viability assay; format: functional, cell-based; settings: NCI-H82, 72 h
Method in brief: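 Cells seeded at 5000–10,000 per well, grown 24 h in RPMI1640 with 10% FBS and antibiotics, then exposed to compound at 0–10 μM for 72 h. Viability read by PrestoBlue fluorescence. IC50 from triplicate eight-point titration.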

NCI-H82 [23] = test: Induction of cell cycle arrest in human NCI-H82 cells at 1 uM after 24 hrs by Propidium iodide staining based flow cytometric analysis; format: functional
SK-N-BE(2) [24] = test: Growth inhibition of human SKNBE2 cells assessed as reduction in cell viability after 24 hrs by PrestoBlue Cell Viability assay; settings: SKNBE2, 24 h

Sequence of Aurora kinase B (Homo sapiens) (Q96GD4 whole entry): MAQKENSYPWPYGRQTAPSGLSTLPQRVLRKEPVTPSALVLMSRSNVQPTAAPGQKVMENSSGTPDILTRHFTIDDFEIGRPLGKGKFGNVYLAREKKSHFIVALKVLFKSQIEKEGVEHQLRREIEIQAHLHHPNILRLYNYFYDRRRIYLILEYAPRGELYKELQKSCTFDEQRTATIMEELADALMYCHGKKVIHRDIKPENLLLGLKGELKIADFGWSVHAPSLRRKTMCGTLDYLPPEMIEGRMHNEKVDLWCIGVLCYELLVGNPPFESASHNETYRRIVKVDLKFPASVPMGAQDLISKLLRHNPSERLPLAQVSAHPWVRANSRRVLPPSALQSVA

Structure (SMILES): Cc1cc(Nc2cc(N3CC(N(C)C)C3)nc(N[C@H]3CCN(C(=O)c4cccc(Cl)c4F)C3)n2)n[nH]1
fold change (FC) [1]: 1.084
fold change (FC) [2]: 0.754

Structure (SMILES): CCOC(=O)n1nc(Nc2cc(N3CCN(CC)CC3)nc(N[C@H]3CCN(C(=O)c4ccc(Cl)cc4F)C3)n2)cc1C
half-life [3]: 2.3 h
Cmax [4]: 274 ng/mL
Tmax [5]: 0.4 h
AUC(0-inf) [6]: 961 ng·h/mL

Structure (SMILES): Cc1cc(Nc2cc(N3CCN(C)CC3)nc(N[C@H]3CCN(C(=O)c4cccc(Cl)c4F)C3)n2)n[nH]1
fold change (FC) [1]: 0.843
fold change (FC) [2]: 0.815

Structure (SMILES): CCN1CCN(c2cc(Nc3cc(C)[nH]n3)nc(N[C@H]3CCN(C(=O)c4cccc(Cl)c4F)C3)n2)CC1
fold change (FC) [2]: 0.741

Structure (SMILES): CCN1CCN(c2cc(Nc3cc(C)nn3C(=O)C(C)(C)C)nc(N[C@H]3CCN(C(=O)c4ccc(Cl)cc4F)C3)n2)CC1
half-life [8]: 5.5 h
clearance [9]: 73.3 mL/min/kg
Vd [10]: 18.8 L/kg
AUC(0-inf) [11]: 401 ng·h/mL
half-life [3]: 2.2 h
Cmax [4]: 36.1 ng/mL
Tmax [5]: 1.4 h
AUC(0-inf) [6]: 157 ng·h/mL
bioavailability [12]: 7.8%

Structure (SMILES): CCOC(=O)n1nc(C)cc1Nc1cc(N2CCN(CC)CC2)nc(N[C@H]2CCN(C(=O)c3ccc(Cl)cc3F)C2)n1
half-life [8]: 5.8 h
clearance [9]: 20 mL/min/kg
Vd [10]: 2.8 L/kg
AUC(0-inf) [11]: 1480 ng·h/mL
half-life [3]: 2.7 h
Cmax [4]: 1090 ng/mL
Tmax [5]: 0.3 h
AUC(0-inf) [6]: 4050 ng·h/mL
bioavailability [12]: 54.5%
Activity (NCI-H446 [13]): Dose-Dependent Effect
Activity [14]: < 5%

Structure (SMILES): COc1cc(Nc2ncc3c(n2)-c2ccc(Cl)cc2C(c2c(F)cccc2OC)=NC3)ccc1C(=O)O [ALISERTIB]
inhibition [15]: Dose-Dependent Effect
inhibition (NCI-H82 [16]): Active
inhibition [17]: Dose-Dependent Effect
inhibition (SKNBE2): Active
Activity (NCI-H82 [18]): Active
Activity (SK-N-BE(2) [19]): Active
Activity (NCI-H446 [20]): Active
inhibition in vivo at 100 mg/kg [21]: > 90%

Structure (SMILES): Cc1cc(Nc2cc(N(C)CCN(C)C)nc(N[C@H]3CCN(C(=O)c4cccc(Cl)c4F)C3)n2)n[nH]1
fold change (FC) [1]: 0.911
fold change (FC) [2]: 0.805

Structure (SMILES): CCN1CCN(c2cc(Nc3cc(C)nn3C(=O)OC(C)(C)C)nc(N[C@H]3CCN(C(=O)c4ccc(Cl)cc4F)C3)n2)CC1
half-life [8]: 5 h
clearance [9]: 38 mL/min/kg
Vd [10]: 4.9 L/kg
AUC(0-inf) [11]: 780 ng·h/mL
half-life [3]: 3.3 h
Cmax [4]: 690 ng/mL
Tmax [5]: 0.5 h
AUC(0-inf) [6]: 1130 ng·h/mL
bioavailability [12]: 28.9%

Structure (SMILES): CCN(CCCOc1ccc2c(Nc3cc(CC(=O)Nc4cccc(F)c4)[nH]n3)ncnc2c1)CCOP(=O)(O)O [BARASERTIB]
IC50 (NCI-H82 [22]): 1 nM
Activity (NCI-H82 [23]): Active
IC50 (SK-N-BE(2) [24]): 1 nM

Structure (SMILES): CCN1CCN(c2cc(Nc3cc(C)[nH]n3)nc(N[C@H]3CCN(C(=O)c4ccccc4)C3)n2)CC1
fold change (FC) [1]: 0.93
fold change (FC) [2]: 0.919

Structure (SMILES): CCN1CCN(C(=O)Cc2ccc(Nc3ncc(F)c(Nc4ccc(C(=O)Nc5ccccc5Cl)cc4)n3)cc2)CC1
IC50 (NCI-H82 [22]): 1 nM
IC50 (SK-N-BE(2) [24]): 1 nM

Structure (SMILES): Cc1cc(Nc2cc(N3CC[C@H](N(C)C)C3)nc(N[C@H]3CCN(C(=O)c4cccc(Cl)c4F)C3)n2)n[nH]1
fold change (FC) [1]: 0.996
fold change (FC) [2]: 0.809

More lines, now with the values ahead:

inhibition [7]: < 50%
Structure (SMILES): CCN1CCN(c2cc(Nc3cc(C)[nH]n3)nc(N[C@H]3CCN(C(=O)c4ccc(C(F)(F)F)cc4F)C3)n2)CC1

inhibition [7]: < 50%
Structure (SMILES): CCN1CCN(c2cc(Nc3cc(C)[nH]n3)nc(N[C@H]3CCN(C(=O)c4cc(F)c(Cl)c(F)c4)C3)n2)CC1

inhibition [7]: < 50%
Structure (SMILES): CCN1CCN(c2cc(Nc3cc(C)[nH]n3)nc(N[C@H]3CCN(C(=O)c4cc(F)c(F)cc4F)C3)n2)CC1

inhibition [7]: < 50%
Structure (SMILES): CCN1CCN(c2cc(Nc3cc(C)[nH]n3)nc(N[C@H]3CCN(C(=O)c4ccc(Cl)nc4F)C3)n2)CC1

half-life [8]: 1 h
Vd [10]: 0.9 L/kg
AUC ([11]; 24 h): 351 ng·h/mL
half-life [3]: 1.9 h
Cmax [4]: 114 ng/mL
Tmax [5]: 0.4 h
AUC(0-inf) [6]: 243 ng·h/mL
Structure (SMILES): CCC(=O)n1nc(Nc2cc(N3CCN(CC)CC3)nc(N[C@H]3CCN(C(=O)c4ccc(Cl)cc4F)C3)n2)cc1C

inhibition [7]: < 50%
Structure (SMILES): CCN1CCN(c2cc(Nc3cc(C)[nH]n3)nc(N[C@H]3CCN(S(=O)(=O)c4ccc(Cl)cc4F)C3)n2)CC1
